From ChEMBL document CHEMBL1138662, “Macrocyclic diacylglycerol-bis-lactones as conformationally constrained analogues of diacylglycerol-lactones. Interactions with protein kinase C” (J Med Chem, 2004) come the findings set out here.

Data set [1] is described as follows: Displacement of [20-3H]-phorbol 12,13-dibutyrate (PDBU) from recombinant Protein kinase C alpha (C1a/C1b domain) in presence of phosphatidyl serine. The method in brief:
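Competition binding: displacement of bound [20-3H]phorbol 12,13-dibutyrate from recombinant PKCα isozyme with phosphatidylserine present. IC50 derived by fitting data to a theoretical noncooperative competitive inhibition curve; binding affinity reported as Ki.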

The nature of data set [2]: Partition coefficient (logP). It counts as physicochemical. The following applies: octanol/water.

As for `O=C1CCCCCCCCCC/C=C2/CC(CO)(CO1)OC2=O` (stereo not given), in data set [1], the Ki was 52.7 nM. Also, the logP in data set [2] stood at 1.88.
Take `CCCCCCCCCCCCCCCCC/C=C1\CC(CO)(COC(C)=O)OC1=O` (stereo not given): in data set [1], the inhibition constant Ki turned out to be 28 nM. The same compound registered a logP in data set [2] of 7.11.
As for `O=C1CCCCCC/C=C2\CC(CO)(CO1)OC2=O` (stereo not given), in data set [1], the Ki came to 1800 nM. Also, the log partition coefficient (logP) in data set [2] is -0.08.
For the compound `CC(C)CC(C/C=C1/CC(CO)(COC(=O)C(C)(C)C)OC1=O)CC(C)C` (stereo not given), in data set [1], the Ki was found to be 2.9 nM.
`CCCCCCCCCCCCC/C=C1/C[C@@](CO)(COC(C)=O)OC1=O` (stereo in doubt; 3): the Ki in data set [1] was 35 nM.
In the case of `O=C1CCCCCCCCCCCCCC/C=C2/CC(CO)(CO1)OC2=O` (stereo not given), in data set [1], the Ki is 6.07 nM. The logP in data set [2] was determined as 3.85.
For `CCCCCCCCCCCCC/C=C1\CC(CO)(COC(C)=O)OC1=O` (stereo not given), the inhibitory constant (Ki) in data set [1] is 77.8 nM. In data set [2], this compound registered a lipophilicity (logP) of 5.36.
For the compound `CCCCCCCCCCCCC/C=C1/C[C@@](CO)(COC(C)=O)OC1=O` (stereo in doubt), the Ki in data set [1] was 35.1 nM. The compound also had a lipophilicity (logP) in data set [2] of 5.36.
Take `CCCCCCCCCCCCCC(=O)OCC1(CO)CCC(=O)O1` (stereo not given): the inhibitory constant (Ki) in data set [1] amounted to 138 nM. The log partition coefficient (logP) in data set [2] was determined as 4.53.
On to `CCCCCCCCCCCCCC(=O)OCC(CO)OC(C)=O` (stereo not given), for which, in data set [1], the Ki amounted to 1000 nM. For the same compound, in data set [2], the lipophilicity (logP) is 5.25.
For the compound `CCCCCCCCCCCCCCCCC/C=C1/CC(CO)(COC(C)=O)OC1=O` (stereo not given), the logP in data set [2] was 7.11.
`O=C1CCCCCCCCCCCCCC/C=C2\CC(CO)(CO1)OC2=O` (stereo not given): in data set [1], the Ki was 12.2 nM. Also, in data set [2], the logP amounted to 3.85.
In the case of `O=C1CCCCCCCCCCCCCCCCCC/C=C2/CC(CO)(CO1)OC2=O` (stereo not given), the Ki in data set [1] was 10.3 nM. The same compound yielded a logP in data set [2] of 5.81.
As for `O=C1CCCCCCCCCCCCCCCCCC/C=C2\CC(CO)(CO1)OC2=O` (stereo not given), the inhibition constant Ki in data set [1] turned out to be 22 nM. Further, in data set [2], the logP was found to be 5.81.

In general, Ki refers to the equilibrium dissociation constant of an inhibitor or competing ligand from its target. The term logP denotes a log measure of how a compound divides between an organic and an aqueous phase. The low end stands for lower lipophilicity, the high end for higher lipophilicity.
